Source: PubChem
TCR-CD3 inh = human TCR-CD3 binding inhibition. hit rate 0.37% among 360,000. inhibition, % at 9.4 µM. TAMRA-labeled TCR probe fluorescence, biochemical; in the data active = inhibition above about 19%;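 also: recombinant mutant TCR 2C K166C tagged with TAMRA read by polarization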
RBBP9 inh = human RBBP9 hydrolase inhibition. O75884. hit rate 0.2% among 220,000. recombinant RBBP9, FP-Rh probe fluorescence polarization. inhibition, % at 7.94 µM;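 active = inhibition above the campaign mean of all tested compounds plus 3 SD, cut at about 14% in these data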
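Test system: recombinant human RBBP9. Quantity: 2.5 µM RBBP9 dispensing solution, before mixing. Detection: FP readout at 525/598 nm. Reagent: Serine-hydrolase probe FP-Rh, 375 nM pre-mixing. Measure: % inhibition. Control set: DMSO-treated enzyme wells and wells lacking RBBP9. Buffer or medium: Tris-NaCl-Pluronic buffer, pH 8.0. Times: preincubation 30 min plus labeling 45 min at 25 °C.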
MLLE-PAM2 inh = blocks PAM2 peptide binding to the PABP1 MLLE domain. GST-MLLE / FITC-PAM2 fluorescence polarization. inhibition, % at 20 µM. hit rate 0.36% among 360,000. AID 588489; in the data active = inhibition above about 35%, passing the limit was not always enough
Target sequence (P11940 whole entry, looked up, the tested form may be a part): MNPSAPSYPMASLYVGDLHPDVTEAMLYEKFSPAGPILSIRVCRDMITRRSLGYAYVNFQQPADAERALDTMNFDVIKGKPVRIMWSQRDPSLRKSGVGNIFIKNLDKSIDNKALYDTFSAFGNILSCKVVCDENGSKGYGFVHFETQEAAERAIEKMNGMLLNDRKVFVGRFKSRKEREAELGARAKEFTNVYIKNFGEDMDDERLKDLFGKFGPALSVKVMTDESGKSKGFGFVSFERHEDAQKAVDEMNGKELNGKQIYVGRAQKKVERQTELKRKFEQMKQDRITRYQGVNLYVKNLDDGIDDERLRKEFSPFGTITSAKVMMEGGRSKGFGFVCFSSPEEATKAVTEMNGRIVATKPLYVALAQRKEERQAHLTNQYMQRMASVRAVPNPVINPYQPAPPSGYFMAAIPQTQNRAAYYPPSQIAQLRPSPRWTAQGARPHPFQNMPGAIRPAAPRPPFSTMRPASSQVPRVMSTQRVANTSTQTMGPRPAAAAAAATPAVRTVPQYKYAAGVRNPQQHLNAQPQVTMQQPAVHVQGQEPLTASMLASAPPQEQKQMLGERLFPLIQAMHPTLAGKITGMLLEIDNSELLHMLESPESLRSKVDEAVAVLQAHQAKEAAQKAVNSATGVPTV
eIF4H inh = inhibitors of RNA binding by human eIF4H. hit rate 0.94% among 290,000. Q15056. eIF4H fluorescence polarization binding assay. inhibition, % at 35 µM;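 also: calls also rest on retests at 20 µM and on dose response follow-up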
PABP FP inh = PABP-poly(A) binding inhibition. P11940. PABP-poly(A) RNA binding, fluorescence polarization. calls only at 35 µM. hit rate 1% among 290,000. AID 2014;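 also: calls also rest on retests at 20 µM and on dose response follow-up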
Hits are given with their value; i = inactive; ? = inconclusive; nt = no result given; + = active, no number. Sampled rows, rich in hits. Any-hit rate of the full collection: about 1.6%. Unless noted, no rule for the calls is given here.

SMILES	TCR-CD3 inh	RBBP9 inh	MLLE-PAM2 inh	eIF4H inh	PABP FP inh
COc1ccc(C(=O)CSc2nnc(-c3ccco3)c(-c3ccco3)n2)cc1	i	i	i	i	+
CC(C)(C)c1ccc2c(c1)OC(C(=O)N/N=C\c1ccccn1)CO2 (stereo not given)	i	i	i	i	i
O=c1[nH]c(/C=C\c2ccc(O)c(O)c2)nc(O)c1[N+](=O)[O-]	i	nt	i	50	+
Nc1n[nH]c(=S)n1/N=C1/C(=O)Nc2ccccc21	i	i	44.5	i	i
O=C(CCCc1ccccc1)Nc1ccccn1	i	i	i	i	+
O=C(CSC1CCc2ccccc21)NNC(=O)Nc1ccc(Cl)cc1 (stereo not given)	i	nt	nt	nt	nt
COCc1cc(=O)n2[nH]c(-c3ccsc3-n3c(C)ccc3C)cc2n1	i	i	i	80	+
CN(C)c1nc2n(c(=O)n1)C(C#N)CS2 (stereo not given)	i	i	40	i	i
O=C(NCc1ccco1)c1ccc([N+](=O)[O-])o1	i	i	i	88.9	+
CC(=O)Nc1ccc2c(COC(=O)CC3Sc4ccccc4NC3=O)cc(=O)oc2c1 (stereo not given)	i	i	i	?	+
CC(=O)Nc1ccc(C(=O)OCC(=O)N(C)C2CCCCC2)cc1	i	i	i	+	i
O=[N+]([O-])c1cccc(S(=O)(=O)Nc2nc3ccccc3nc2Nc2cccc(S(=O)(=O)N3CCCCC3)c2)c1	i	i	i	i	i
Cc1cc2cc(CNC(=O)Nc3ccccc3)ccc2n1C	i	i	63	i	i
Clc1ccc(/C=N/c2c(-c3ccco3)nc3ccccn23)cc1	i	i	39	128	+
Clc1cc(Cl)cc(CN2CCN(c3ncc(Cc4ccccc4)cn3)CC2)c1	i	nt	nt	nt	nt
COc1ccc(NC(=O)N(C)C[C@@H]2OCc3cnnn3CCCC(=O)N([C@@H](C)CO)C[C@@H]2C)cc1	i	nt	nt	nt	nt
COc1ccc(C2C3=C(CCCC3=O)N(CC(=O)O)C3=C2C(=O)CCC3)cc1Cl	i	nt	i	i	i
Cn1cccc1C1Nc2ccccc2NC2=C1C(=O)CC(C)(C)C2 (stereo not given)	i	i	i	i	+
Oc1ccc(C(=S)N2CCCC2)cc1	i	nt	i	i	i
CC(=O)OCCNc1cc(SCc2ccco2)c2nonc2c1[N+](=O)[O-]	nt	i	i	i	i
Cc1ccc2nc(-c3ccc(Cl)cc3)c(Cc3ccsc3)n2c1	i	nt	nt	nt	nt
COC(=O)[C@]12C[C@H](CC(=O)N3CCCCC3)C(=O)N(Cc3ccc4c(c3)OCO4)C1=C[C@H](COCc1ccccc1)O[C@@H]2C	i	nt	nt	nt	nt
COc1cccc(Nc2ccc(N3CCCCC3)cc2)c1OC	i	nt	59.6	nt	nt
CC1=C(C(=O)O)N2C(=O)C(NC(=O)c3ccn(C)n3)C2SC1 (stereo not given)	i	i	48.5	i	i
O=C1CSC(=S)N1c1ccccc1	i	nt	i	nt	nt
SMILES	TCR-CD3 inh	RBBP9 inh	MLLE-PAM2 inh	eIF4H inh	PABP FP inh
CC(=O)Nc1c(-c2ccccc2)nc2ccc(Cl)cn12	i	nt	i	nt	nt
Cc1ccc(C(Nc2ccccc2)c2ccc3ccc(C)nc3c2O)c(C)c1 (stereo not given)	i	nt	nt	nt	nt
c1ccn2cc(-c3ccc4c(c3)OCO4)cc2c1	i	i	i	64	i
CCCCC1=CC2=C(c3ccco3)C(=O)C(C)(OC(=O)c3ccc(OC)cc3)C(=O)C2=CN1Cc1ccccc1 (stereo not given)	i	nt	i	i	+
Cc1nc2ccc(NC(=O)C3COc4ccccc4O3)cc2s1 (stereo not given)	i	i	i	nt	nt
O=C(NCC1CCN(C(=O)C(=O)c2cc3ccccc3o2)CC1)c1ccncc1	i	nt	nt	nt	nt
COC(=O)N/N=C/c1ccc(OC(=O)/C=C/c2ccco2)cc1	i	i	i	?	+
Nc1nc2c(ncn2[C@@H]2O[C@H](C(=O)N[C@H](Cc3ccccc3)C(=O)NC3CCCCC3)[C@@H](O)[C@H]2O)c(=O)[nH]1	i	nt	nt	nt	nt
Cc1ccccc1NC(=O)/C(C#N)=C\c1cc(C)n(-c2ccc(C(=O)O)cc2)c1C	i	i	i	?	+
Cc1cc(C=C2C(=O)c3ccccc3C2=O)c(C)n1-c1ccc(Cl)cc1	i	i	i	62.9	i
Cc1cccn2c(=O)c3cc(C#N)c(=NC(=O)c4ccncc4)n(CCCOC(C)C)c3nc12	i	i	i	75.2	+
O=C(NC(Cc1ccccc1)C(=O)O)/C(=C/c1ccc(Cl)cc1)NC(=O)c1ccccc1 (stereo not given)	i	i	i	+	i
COC(=O)c1cc2c(c3c4cc(F)ccc4n(S(=O)(=O)c4ccc(C)cc4)c13)C(=O)N(c1ccc(OC)cc1)C2	i	nt	nt	nt	nt
Cc1nn(C)c(C(=O)N/N=C/c2ccncc2)c1Cl	i	nt	i	i	i
Cn1cccc1/C=C1\CC(C(C)(C)C)C/C(=C\c2cccn2C)C1=O (stereo not given)	i	i	i	51	+
Cc1cccc(-n2c(SCC(=O)NCc3ccc4c(c3)OCO4)nc3ccccc3c2=O)c1	i	i	i	i	i
O=C(Oc1cccc(C(=S)N2CCCCC2)c1)c1ccccc1	i	i	i	i	i
CCCCC1=CC2=C(c3ccco3)C(=O)C(C)(OC(=O)c3ccc(OC)cc3)C(=O)C2=CN1CCOC (stereo not given)	i	nt	i	?	?
COc1ccc(C(=O)CC2(O)C(=O)N(CN3CCOCC3)c3ccc(Br)cc32)cc1 (stereo not given)	i	nt	nt	nt	nt
O=C(Cc1c[nH]c2ccccc12)Nc1ccc(Nc2cccnc2)c(-c2ccc(F)c(F)c2)c1	i	nt	nt	nt	nt
COc1ccccc1N1C(=N)S/C(=C\c2ccc(-c3ccccc3C(=O)O)o2)C1=O	i	i	i	59	i
O=C1NN(c2ccc(F)cc2)C(=O)/C1=C\c1cnn(-c2ccccc2)c1	i	i	nt	i	i
NC(=S)C(c1ccccc1)c1ncc(C(F)(F)F)cc1Cl (stereo not given)	i	nt	41.6	i	i
O=C(/C=C/c1ccco1)N(c1ccccn1)c1ccccn1	i	i	i	101	i
Cc1c(/C=C(\C#N)c2nn(-c3ccccc3)c(N)c2C#N)c2ccccc2n1Cc1ccc(F)cc1	i	i	i	52	+
SMILES	TCR-CD3 inh	RBBP9 inh	MLLE-PAM2 inh	eIF4H inh	PABP FP inh
C=CCOc1ccc(CNc2ccc3[nH]c(=O)[nH]c3c2)cc1OC	i	i	i	103.7	+
O=c1c2cc(F)ccc2sn1-c1ccc(F)cc1	nt	nt	42.6	nt	nt
CSc1nsc(/C=C/Nc2ccc(Cl)cc2)c1C#N	i	i	i	i	i
COc1ccccc1CCn1cnc(-c2ccc(F)cc2)c1C(C)C	i	nt	nt	nt	nt
N#C/C(=C\c1ccc(-c2ccccc2[N+](=O)[O-])o1)C(=O)N1CCOCC1	i	i	i	61.0	i
COC(=O)c1ccccc1NC(=O)CCS(=O)(=O)c1ccc(Br)cc1	i	i	i	86	i
CCOC(=O)N1CCN(C(=O)C[C@H]2C[C@@]3(C(=O)OC)C(=C[C@H](C(C)(C)C)O[C@@H]3C)N(CCC3=CCCCC3)C2=O)CC1	i	nt	nt	nt	nt
CCCCOCC1CN(CCCC)S(=O)(=O)c2c(cccc2Sc2ccc(SC)cc2)O1 (stereo not given)	i	nt	nt	nt	nt
CCc1cc2c(nc1CC)CCCN2C	i	nt	nt	nt	nt
C[C@H](CO)N1C[C@H](C)[C@@H](CN(C)C(=O)Nc2ccc(C(F)(F)F)cc2)Oc2c(NC(=O)Nc3ccc(C(F)(F)F)cc3)cccc2C1=O	20	nt	i	nt	nt
